Measurements from ChEMBL document CHEMBL1157589, “Antifungal 3,5-disubstituted furanones: From 5-acyloxymethyl to 5-alkylidene derivatives” (Bioorg Med Chem, 2010).
Values after ≈ are worked out from the molar mass of the structure shown. Active and inactive are the calls of the source. The rule behind the calls is not given here.

Legend:
[1] = tested on: Candida parapsilosis; assay: Antifungal activity against Candida parapsilosis ATCC 22019 after 24 hrs by microdilution method; type: functional; details: Lodderomyces parapsilosis, ATCC 22019, 24 h
How it was run: (§1)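 Yeasts held on Sabouraud dextrose agar. MIC by NCCLS M27-A broth microdilution in RPMI 1640 with L-glutamine, buffered with 0.165 M MOPS to pH 7.0. Compounds in DMSO (≤2% final), twofold dilutions 500–0.48. Final inoculum 5 × 10³ ± 0.2 cfu mL⁻¹. Incubated at 35 °C; absorbance at 540 nm read at 24 and 48 h. MIC is 80% growth inhibition versus control; run twice in duplicate.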

[2] = tested on: Clavispora lusitaniae; assay: Antifungal activity against Candida lusitaniae 2446/I after 48 hrs by microdilution method; type: functional; how it was run: as §1
[3] = tested on: Aspergillus fumigatus; assay: Antifungal activity against Aspergillus fumigatus 231 after 24 hrs by microdilution method; type: functional; details: Aspergillus fumigatus, 231, 24 h
How it was run: (§2)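 Filamentous strains held on Sabouraud dextrose agar. NCCLS M27-A broth microdilution in RPMI 1640 with L-glutamine and 0.165 M MOPS, pH 7.0. DMSO diluent ≤2% final; twofold dilutions 500–0.48. Inoculum 5 × 10³ ± 0.2 cfu mL⁻¹ final.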

[4] = tested on: Candida parapsilosis; assay: Antifungal activity against Candida parapsilosis ATCC 22019 after 48 hrs by microdilution method; type: functional; details: Lodderomyces parapsilosis, ATCC 22019, 48 h; how it was run: as §1
[5] = tested on: Candida tropicalis; assay: Antifungal activity against Candida tropicalis 156 after 24 hrs by microdilution method; type: functional; details: Candida tropicalis, 156, 24 h; how it was run: as §1
[6] = tested on: Nakaseomyces glabratus; assay: Antifungal activity against Candida glabrata 20/I after 24 hrs by microdilution method; type: functional; how it was run: as §1
[7] = tested on: Pichia kudriavzevii; assay: Antifungal activity against Candida krusei ATCC 6258 after 24 hrs by microdilution method; type: functional; details: ATCC 6258, 24 h; how it was run: as §1
[8] = tested on: Lichtheimia corymbifera; assay: Antifungal activity against Absidia corymbifera 272 after 48 hrs by microdilution method; type: functional; details: Lichtheimia corymbifera, 272, 48 h; how it was run: as §2
[9] = tested on: Trichosporon beigelii; assay: Antifungal activity against Trichosporon beigelii 1188 after 24 hrs by microdilution method; type: functional; details: Trichosporon beigelii, 1188, 24 h; how it was run: as §1
[10] = tested on: Trichosporon beigelii; assay: Antifungal activity against Trichosporon beigelii 1188 after 48 hrs by microdilution method; type: functional; details: Trichosporon beigelii, 1188, 48 h; how it was run: as §1
[11] = tested on: Pichia kudriavzevii; assay: Antifungal activity against Candida krusei ATCC 6258 after 48 hrs by microdilution method; type: functional; details: ATCC 6258, 48 h; how it was run: as §1
[12] = tested on: Pichia kudriavzevii; assay: Antifungal activity against Candida krusei E28 after 24 hrs by microdilution method; type: functional; details: E28, 24 h; how it was run: as §1
[13] = tested on: Lichtheimia corymbifera; assay: Antifungal activity against Absidia corymbifera 272 after 24 hrs by microdilution method; type: functional; details: Lichtheimia corymbifera, 272, 24 h; how it was run: as §2
[14] = tested on: Clavispora lusitaniae; assay: Antifungal activity against Candida lusitaniae 2446/I after 24 hrs by microdilution method; type: functional; how it was run: as §1
[15] = tested on: Trichophyton mentagrophytes; assay: Antifungal activity against Trichophyton mentagrophytes 445 after 120 hrs by microdilution method; type: functional; details: Trichophyton mentagrophytes, 445, 120 h
How it was run: (§3)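 Dermatophyte held on Sabouraud dextrose agar. M27-A microdilution in MOPS-buffered (0.165 M, pH 7.0) RPMI 1640 with L-glutamine. DMSO ≤2% final; twofold dilutions 500–0.48. Inoculum 5 × 10³ ± 0.2 cfu mL⁻¹ final. Incubated at 35 °C; MIC read visually at 72 and 120 h as 80% inhibition of control growth; determined twice in duplicate.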

[16] = tested on: Candida albicans; assay: Antifungal activity against Candida albicans ATCC 44859 after 48 hrs by microdilution method; type: functional; details: ATCC 44859, 48 h; how it was run: as §1
[17] = tested on: Pichia kudriavzevii; assay: Antifungal activity against Candida krusei E28 after 48 hrs by microdilution method; type: functional; details: E28, 48 h; how it was run: as §1
[18] = tested on: Aspergillus fumigatus; assay: Antifungal activity against Aspergillus fumigatus 231 after 48 hrs by microdilution method; type: functional; details: Aspergillus fumigatus, 231, 48 h; how it was run: as §2
[19] = tested on: Candida albicans; assay: Antifungal activity against Candida albicans ATCC 44859 after 24 hrs by microdilution method; type: functional; details: ATCC 44859, 24 h; how it was run: as §1
[20] = tested on: CCRF-CEM; assay: Cytostatic activity against human CCRF-CEM cells after 72 hrs by XTT assay; type: functional, cell-based
How it was run: (§4)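 Leukemia cells (L1210 ATCC CCL 219, CCRF-CEM ATCC CCL 119, HL-60 ATCC CCL 240) grown in 24-well plates in RPMI 1640 with fetal calf serum. Growth assessed 72 h after drug addition. Viability measured by XTT spectrophotometric assay; potency given as IC50.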

[21] = tested on: Nakaseomyces glabratus; assay: Antifungal activity against Candida glabrata 20/I after 48 hrs by microdilution method; type: functional; how it was run: as §1
[22] = tested on: Trichophyton mentagrophytes; assay: Antifungal activity against Trichophyton mentagrophytes 445 after 72 hrs by microdilution method; type: functional; details: Trichophyton mentagrophytes, 445, 72 h; how it was run: as §3
[23] = tested on: Candida albicans; assay: Antifungal activity against Candida albicans ATCC 90028 after 48 hrs by microdilution method; type: functional; details: ATCC 90028, 48 h; how it was run: as §1
[24] = tested on: HL-60; assay: Cytostatic activity against human HL60 cells after 72 hrs by XTT assay; type: functional, cell-based; how it was run: as §4
[25] = tested on: HeLa S3; assay: Cytostatic activity against human HeLaS3 cells after 72 hrs by XTT assay; type: functional, cell-based
[26] = tested on: Candida tropicalis; assay: Antifungal activity against Candida tropicalis 156 after 48 hrs by microdilution method; type: functional; details: Candida tropicalis, 156, 48 h; how it was run: as §1
[27] = tested on: Candida albicans; assay: Antifungal activity against Candida albicans ATCC 90028 after 24 hrs by microdilution method; type: functional; details: ATCC 90028, 24 h; how it was run: as §1
[28] = tested on: CCRF-CEM; assay: Cell cycle arrest in human CCRF-CEM cells assessed as decrease in accumulation at G2/M phase at 2.5 umol/L after 72 hrs by FACS analysis; type: functional, cell-based
How it was run: (§5)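 CCRF-CEM cells cultured with compound at 2.5 µmol/L. At the 72 h growth endpoint, cells ethanol-fixed and stained with propidium iodide in RNase A-containing buffer. Cell-cycle distribution analysed by flow cytometry against untreated control cells.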

[29] = tested on: CCRF-CEM; assay: Cell cycle arrest in human CCRF-CEM cells assessed as increase in accumulation at S phase at 2.5 umol/L after 72 hrs by FACS analysis; type: functional, cell-based; how it was run: as §5
[30] = tested on: CCRF-CEM; assay: Cell cycle arrest in human CCRF-CEM cells assessed as increase in accumulation at G1 phase at 2.5 umol/L after 72 hrs by FACS analysis; type: functional, cell-based; how it was run: as §5
[31] = tested on: CCRF-CEM; assay: Induction of apoptosis in human CCRF-CEM cells assessed as necrotic cells at 2.5 umol/L after 72 hrs by annexin-V FITC staining-based flow cytometry; type: functional
How it was run: (§6)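 CCRF-CEM cells grown with compound at 2.5 µmol/L alongside untreated controls. Apoptotic and necrotic populations detected by flow cytometry using an Annexin V-FITC apoptosis kit, following the manufacturer's protocol.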

[32] = tested on: CCRF-CEM; assay: Induction of apoptosis in human CCRF-CEM cells assessed as loss of cellular […] membrane integrity at 2.5 umol/L after 72 hrs by annexin-V FITC staining-based flow cytometry; type: functional, cell-based; how it was run: as §6
[33] = tested on: L1210; assay: Cytostatic activity against mouse L1210 cells after 72 hrs by XTT assay; type: functional, cell-based; how it was run: as §4
[34] = tested on: HeLa S3; assay: Cytostatic activity against human HeLaS3 cells after 48 hrs by XTT assay
[35] = tested on: CCRF-CEM; assay: Induction of apoptosis in human CCRF-CEM cells assessed as loss of cellular plasma membrane integrity at 2.5 umol/L after 72 hrs by annexin-V FITC staining-based flow cytometry; type: functional, cell-based; how it was run: as §6
[36] = Homo sapiens, CCRF-CEM, 72 h, read-out: IC50
[37] = Homo sapiens, HL-60, 72 h, read-out: IC50

Compound | MIC80 [1] | MIC80 [2] | MIC80 [3] | MIC80 [4] | MIC80 [5] | MIC80 [6] | MIC80 [7] | MIC80 [8] | MIC80 [9] | MIC80 [10] | MIC80 [11] | MIC80 [12] | MIC80 [13] | MIC80 [14] | MIC80 [15] | MIC80 [16] | MIC80 [17] | MIC80 [18] | MIC80 [19] | MIC80 [21] | other results
COCC1C=C(c2ccc(Br)cc2)C(=O)O1 (centres undefined) | 125 µM (≈ 35.4 µg/mL) | 125 µM (≈ 35.4 µg/mL) | 31.2 µM (≈ 8.85 µg/mL) | 250 µM (≈ 70.8 µg/mL) | 62.5 µM (≈ 17.7 µg/mL) | 125 µM (≈ 35.4 µg/mL) | 250 µM (≈ 70.8 µg/mL) | 250 µM (≈ 70.8 µg/mL) | 62.5 µM (≈ 17.7 µg/mL) | 125 µM (≈ 35.4 µg/mL) | 250 µM (≈ 70.8 µg/mL) | 250 µM (≈ 70.8 µg/mL) | 125 µM (≈ 35.4 µg/mL) | 62.5 µM (≈ 17.7 µg/mL) | 31.2 µM (≈ 8.85 µg/mL) | 31.2 µM (≈ 8.85 µg/mL) | 500 µM (≈ 142 µg/mL) | 62.5 µM (≈ 17.7 µg/mL) | 15.6 µM (≈ 4.42 µg/mL) | 125 µM (≈ 35.4 µg/mL) | IC50 [20, 36]: 2.21 µM; MIC80 [22]: 31.2 µM (≈ 8.85 µg/mL); MIC80 [23]: 31.2 µM (≈ 8.85 µg/mL); IC50 [24, 37]: 16 µM; IC50 [25]: Not Active; MIC80 [26]: 62.5 µM (≈ 17.7 µg/mL); MIC80 [27]: 31.2 µM (≈ 8.85 µg/mL)
C=C1C=C(c2ccc(Br)cc2)C(=O)O1 | 7.81 µM (≈ 1.96 µg/mL) | 15.6 µM (≈ 3.92 µg/mL) | 1.95 µM (≈ 0.49 µg/mL) | 15.6 µM (≈ 3.92 µg/mL) | 7.81 µM (≈ 1.96 µg/mL) | 1.95 µM (≈ 0.49 µg/mL) | 7.81 µM (≈ 1.96 µg/mL) | 125 µM (≈ 31.4 µg/mL) | 3.9 µM (≈ 0.979 µg/mL) | 15.6 µM (≈ 3.92 µg/mL) | 7.81 µM (≈ 1.96 µg/mL) | 7.81 µM (≈ 1.96 µg/mL) | 31.2 µM (≈ 7.85 µg/mL) | 7.81 µM (≈ 1.96 µg/mL) | 3.9 µM (≈ 0.979 µg/mL) | 1.95 µM (≈ 0.49 µg/mL) | 7.81 µM (≈ 1.96 µg/mL) | 7.81 µM (≈ 1.96 µg/mL) | 0.49 µM (≈ 0.123 µg/mL) | 1.95 µM (≈ 0.49 µg/mL) | Activity [28]: Active; Activity [29]: Active; Activity [30]: Active; Activity [31]: > 80%; Activity [32]: Active; IC50 [20, 36]: 2.52 µM; IC50 ([33]; Mus musculus, L1210, 72 h, read-out: IC50): 21 µM; MIC80 [22]: 1.95 µM (≈ 0.49 µg/mL); MIC80 [23]: 7.81 µM (≈ 1.96 µg/mL); IC50 [24, 37]: 18 µM; IC50 ([34]; Homo sapiens, HeLa S3, 48 h, read-out: IC50): 2.09 µM; MIC80 [26]: 15.6 µM (≈ 3.92 µg/mL); MIC80 [27]: 3.9 µM (≈ 0.979 µg/mL); Activity [35]: Active
O=C1O/C(=C\CCCO)C=C1c1ccc(Br)cc1 | > 500 µM | > 500 µM | > 500 µM | > 500 µM | > 500 µM | > 500 µM | > 500 µM | 62.5 µM (≈ 19.3 µg/mL) | > 500 µM | > 500 µM | > 500 µM | > 500 µM | 62.5 µM (≈ 19.3 µg/mL) | > 500 µM | 62.5 µM (≈ 19.3 µg/mL) | 125 µM (≈ 38.6 µg/mL) | > 500 µM | > 500 µM | 62.5 µM (≈ 19.3 µg/mL) | > 500 µM | IC50 ([20]; ccrf-cem): Not Active; IC50 ([33]; l1210): Not Active; MIC80 [22]: 62.5 µM (≈ 19.3 µg/mL); MIC80 [23]: > 500 µM; IC50 ([24]; hl-60): Not Active; IC50 ([34]; hela s3): Not Active; MIC80 [26]: > 500 µM; MIC80 [27]: > 500 µM
